Data as given in ChEMBL document CHEMBL2203081 (Bioorg Med Chem Lett, 2012).

How the values were obtained:
[1] = molecular target: Receptor-interacting serine/threonine-protein kinase 2 (Homo sapiens) (UniProt O43353); assay: Inhibition of RIPK2 assessed as residual activity at 1 uM
[2] = molecular target: Inhibitor of nuclear factor kappa-B kinase subunit alpha (Homo sapiens) (UniProt O15111); assay: Inhibition of IKK-alpha assessed as residual activity at 10 uM relative to control
[3] = molecular target: Testis-specific serine/threonine-protein kinase 1 (Homo sapiens) (UniProt Q9BXA7); assay: Inhibition of TSSK1 assessed as residual activity at 1 uM
[4] = molecular target: Cyclin-dependent kinase 14 (Homo sapiens) (UniProt O94921); assay: Inhibition of PFTK1 assessed as residual activity at 10 uM relative to control
[5] = molecular target: Serine/threonine-protein kinase 24 (Homo sapiens) (UniProt Q9Y6E0); assay: Inhibition of MST3 assessed as residual activity at 1 uM
[6] = molecular target: Serine/threonine-protein kinase Sgk1 (Homo sapiens) (UniProt O00141); assay: Inhibition of SGK assessed as residual activity at 10 uM relative to control
[7] = molecular target: Casein kinase I isoform gamma-3 (Homo sapiens) (UniProt Q9Y6M4); assay: Inhibition of CSNK1G3 assessed as residual activity at 10 uM relative to control
Outline: (§1)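 Competition kinase-binding assay (KINOMEscan) across a non-redundant panel of 329 kinases beyond the radiometric panel; residual binding expressed relative to control.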

[8] = system: Mast/stem cell growth factor receptor Kit (Homo sapiens), P10721 [V559D]; assay: Inhibition of KIT V559D mutant assessed as residual activity at 10 uM relative to control
[9] = molecular target: T1, Serine/threonine-protein kinase D1 (Homo sapiens) (UniProt Q15139); assay: Inhibition of PRKD1 assessed as residual activity at 10 uM relative to control
T1 sequence (whole entry): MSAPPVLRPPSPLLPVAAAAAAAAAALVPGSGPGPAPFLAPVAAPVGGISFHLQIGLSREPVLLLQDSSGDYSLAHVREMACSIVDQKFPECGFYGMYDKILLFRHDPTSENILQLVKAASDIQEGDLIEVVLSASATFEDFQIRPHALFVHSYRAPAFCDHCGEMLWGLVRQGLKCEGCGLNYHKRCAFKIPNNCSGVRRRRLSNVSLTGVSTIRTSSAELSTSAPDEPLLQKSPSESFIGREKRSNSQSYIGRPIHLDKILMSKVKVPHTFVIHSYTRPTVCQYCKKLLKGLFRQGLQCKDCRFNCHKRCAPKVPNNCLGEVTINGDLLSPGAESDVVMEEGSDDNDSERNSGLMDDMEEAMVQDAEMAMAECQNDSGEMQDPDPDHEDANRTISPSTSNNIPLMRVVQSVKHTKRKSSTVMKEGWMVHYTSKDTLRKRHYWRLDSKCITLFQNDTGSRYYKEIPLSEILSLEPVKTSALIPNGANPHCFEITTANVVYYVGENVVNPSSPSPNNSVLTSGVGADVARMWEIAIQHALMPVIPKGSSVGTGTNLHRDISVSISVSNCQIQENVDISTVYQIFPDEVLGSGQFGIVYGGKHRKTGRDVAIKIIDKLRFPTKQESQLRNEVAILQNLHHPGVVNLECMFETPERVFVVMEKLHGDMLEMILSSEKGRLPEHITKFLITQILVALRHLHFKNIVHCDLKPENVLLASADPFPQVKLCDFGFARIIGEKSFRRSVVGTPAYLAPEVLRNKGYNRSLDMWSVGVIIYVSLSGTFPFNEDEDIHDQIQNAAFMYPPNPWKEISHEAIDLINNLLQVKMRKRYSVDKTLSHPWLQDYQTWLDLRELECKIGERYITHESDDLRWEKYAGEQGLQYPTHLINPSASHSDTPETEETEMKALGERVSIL

[10] = molecular target: Citron Rho-interacting kinase (Homo sapiens) (UniProt O14578); assay: Inhibition of CIT assessed as residual activity at 10 uM relative to control
[11] = molecular target: Death-associated protein kinase 2 (Homo sapiens) (UniProt Q9UIK4); assay: Inhibition of DAPK2 assessed as residual activity at 10 uM relative to control; outline: as §1
[12] = molecular target: Mitogen-activated protein kinase 1 (Homo sapiens) (UniProt P28482); assay: Inhibition of ERK2 assessed as residual activity at 10 uM
Outline: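 Radioactivity-based enzymatic activity assay of the named kinase, run as part of a 131-kinase specificity panel at the National Centre for Protein Kinase Profiling (Dundee). Residual activity was read at the stated single inhibitor concentration.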

[13] = molecular target: Cyclin-dependent kinase 2/cyclin A (Homo sapiens) (UniProt P24941+P20248+P78396); assay: Inhibition of CDK2-Cyclin A assessed as residual activity at 1 uM; assay type: protein-complex assay
[14] = molecular target: MAP kinase-activated protein kinase 5 (Homo sapiens) (UniProt Q8IW41); assay: Inhibition of PRAK assessed as residual activity at 1 uM
[15] = molecular target: Dual specificity protein kinase CLK1 (Homo sapiens) (UniProt P49759); assay: Inhibition of CLK1 assessed as residual activity at 10 uM relative to control
[16] = molecular target: BMP-2-inducible protein kinase (Homo sapiens) (UniProt Q9NSY1); assay: Inhibition of BIKE assessed as residual activity at 10 uM relative to control
[17] = molecular target: Homeodomain-interacting protein kinase 4 (Homo sapiens) (UniProt Q8NE63); assay: Inhibition of HIPK4 assessed as residual activity at 10 uM relative to control
[18] = molecular target: Inhibitor of nuclear factor kappa-B kinase subunit epsilon (Homo sapiens) (UniProt Q14164); assay: Inhibition of IKKe assessed as residual activity at 1 uM
[19] = molecular target: Inhibitor of nuclear factor kappa-B kinase subunit epsilon (Homo sapiens) (UniProt Q14164); assay: Inhibition of IKKe assessed as residual activity at 10 uM
[20] = molecular target: Serine/threonine-protein kinase 36 (Homo sapiens) (UniProt Q9NRP7); assay: Inhibition of STK36 assessed as residual activity at 10 uM relative to control
[21] = molecular target: Tyrosine-protein kinase Tec (Homo sapiens) (UniProt P42680); assay: Inhibition of TEC assessed as residual activity at 10 uM relative to control
[22] = molecular target: Misshapen-like kinase 1 (Homo sapiens) (UniProt Q8N4C8); assay: Inhibition of MINK1 assessed as residual activity at 10 uM
[23] = molecular target: Insulin receptor-related protein (Homo sapiens) (UniProt P14616); assay: Inhibition of INSRR assessed as residual activity at 10 uM relative to control
[24] = system: Receptor-type tyrosine-protein kinase FLT3 (Homo sapiens), P36888 [D835H]; assay: Inhibition of FLT3 D835H mutant assessed as residual activity at 10 uM relative to control
[25] = system: Epidermal growth factor receptor (Homo sapiens), P00533 [L858R,T790M]; assay: Inhibition of EGFR L858R,T790M mutant assessed as residual activity at 10 uM relative to control; assay type: protein assay; outline: as §1
[26] = molecular target: Serine/threonine-protein kinase N2 (Homo sapiens) (UniProt Q16513); assay: Inhibition of PKN2 assessed as residual activity at 10 uM relative to control
[27] = molecular target: Ephrin type-A receptor 7 (Homo sapiens) (UniProt Q15375); assay: Inhibition of EPHA7 assessed as residual activity at 10 uM relative to control; outline: as §1
Sequence of Ephrin type-A receptor 7 (Homo sapiens) (Q15375 28-998 limits assumed): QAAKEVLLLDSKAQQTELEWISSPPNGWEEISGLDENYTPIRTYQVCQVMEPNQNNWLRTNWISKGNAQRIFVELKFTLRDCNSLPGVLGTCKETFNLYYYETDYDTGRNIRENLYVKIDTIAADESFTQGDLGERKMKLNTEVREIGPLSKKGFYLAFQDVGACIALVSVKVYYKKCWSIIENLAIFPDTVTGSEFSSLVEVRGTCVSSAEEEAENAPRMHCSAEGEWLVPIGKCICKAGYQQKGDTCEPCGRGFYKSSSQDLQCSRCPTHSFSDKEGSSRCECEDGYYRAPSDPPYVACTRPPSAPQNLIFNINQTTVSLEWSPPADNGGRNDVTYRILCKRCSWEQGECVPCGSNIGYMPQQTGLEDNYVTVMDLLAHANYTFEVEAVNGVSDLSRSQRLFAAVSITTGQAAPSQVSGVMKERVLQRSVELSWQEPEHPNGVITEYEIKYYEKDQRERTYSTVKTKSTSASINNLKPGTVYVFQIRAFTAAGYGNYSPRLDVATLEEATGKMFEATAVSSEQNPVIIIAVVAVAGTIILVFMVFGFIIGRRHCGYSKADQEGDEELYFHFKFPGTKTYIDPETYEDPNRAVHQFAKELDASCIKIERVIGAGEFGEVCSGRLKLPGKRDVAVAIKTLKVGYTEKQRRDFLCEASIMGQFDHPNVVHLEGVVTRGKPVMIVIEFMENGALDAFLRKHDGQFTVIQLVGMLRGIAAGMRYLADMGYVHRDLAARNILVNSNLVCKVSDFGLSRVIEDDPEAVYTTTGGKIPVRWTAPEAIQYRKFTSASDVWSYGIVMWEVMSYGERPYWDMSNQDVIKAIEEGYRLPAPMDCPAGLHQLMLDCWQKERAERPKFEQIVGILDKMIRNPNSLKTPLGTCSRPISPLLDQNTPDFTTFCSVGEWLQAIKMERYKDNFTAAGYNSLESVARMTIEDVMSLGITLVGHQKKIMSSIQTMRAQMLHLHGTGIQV

Sequence of Inhibitor of nuclear factor kappa-B kinase subunit epsilon (Homo sapiens) (Q14164 whole entry): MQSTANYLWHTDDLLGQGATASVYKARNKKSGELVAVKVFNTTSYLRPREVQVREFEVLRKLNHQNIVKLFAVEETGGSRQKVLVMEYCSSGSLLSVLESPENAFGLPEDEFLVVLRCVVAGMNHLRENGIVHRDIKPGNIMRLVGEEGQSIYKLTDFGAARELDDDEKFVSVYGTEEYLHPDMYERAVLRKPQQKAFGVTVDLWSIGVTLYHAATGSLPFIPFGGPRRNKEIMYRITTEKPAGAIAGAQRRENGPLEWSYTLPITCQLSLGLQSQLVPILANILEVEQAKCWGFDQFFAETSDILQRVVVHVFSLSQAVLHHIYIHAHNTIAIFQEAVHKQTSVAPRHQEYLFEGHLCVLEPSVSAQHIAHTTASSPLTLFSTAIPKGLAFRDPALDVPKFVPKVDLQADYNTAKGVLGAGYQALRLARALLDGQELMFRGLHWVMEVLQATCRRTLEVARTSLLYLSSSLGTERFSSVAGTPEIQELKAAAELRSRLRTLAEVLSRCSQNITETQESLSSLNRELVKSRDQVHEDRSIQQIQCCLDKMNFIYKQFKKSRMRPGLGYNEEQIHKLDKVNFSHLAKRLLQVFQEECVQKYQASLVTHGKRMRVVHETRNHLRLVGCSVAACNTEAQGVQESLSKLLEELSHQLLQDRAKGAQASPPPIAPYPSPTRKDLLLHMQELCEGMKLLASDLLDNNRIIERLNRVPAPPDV
Sequence of Homeodomain-interacting protein kinase 4 (Homo sapiens) (Q8NE63 whole entry): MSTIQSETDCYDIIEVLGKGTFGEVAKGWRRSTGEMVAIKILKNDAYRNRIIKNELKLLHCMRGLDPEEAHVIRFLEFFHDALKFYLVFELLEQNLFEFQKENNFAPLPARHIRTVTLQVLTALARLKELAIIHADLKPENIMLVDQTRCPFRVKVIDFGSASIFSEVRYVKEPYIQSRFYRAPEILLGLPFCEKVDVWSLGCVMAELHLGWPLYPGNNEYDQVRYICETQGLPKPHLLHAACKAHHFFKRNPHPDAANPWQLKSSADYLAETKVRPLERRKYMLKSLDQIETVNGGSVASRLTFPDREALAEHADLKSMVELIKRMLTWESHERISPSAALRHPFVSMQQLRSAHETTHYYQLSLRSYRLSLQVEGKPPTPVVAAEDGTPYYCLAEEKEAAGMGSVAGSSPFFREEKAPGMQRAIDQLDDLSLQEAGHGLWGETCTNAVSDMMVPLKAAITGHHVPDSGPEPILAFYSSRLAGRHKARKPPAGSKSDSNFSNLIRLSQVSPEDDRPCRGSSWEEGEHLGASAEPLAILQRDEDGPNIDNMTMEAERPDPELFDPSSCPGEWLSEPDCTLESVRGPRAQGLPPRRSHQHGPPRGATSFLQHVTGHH
Sequence of Tyrosine-protein kinase Tec (Homo sapiens) (P42680 whole entry): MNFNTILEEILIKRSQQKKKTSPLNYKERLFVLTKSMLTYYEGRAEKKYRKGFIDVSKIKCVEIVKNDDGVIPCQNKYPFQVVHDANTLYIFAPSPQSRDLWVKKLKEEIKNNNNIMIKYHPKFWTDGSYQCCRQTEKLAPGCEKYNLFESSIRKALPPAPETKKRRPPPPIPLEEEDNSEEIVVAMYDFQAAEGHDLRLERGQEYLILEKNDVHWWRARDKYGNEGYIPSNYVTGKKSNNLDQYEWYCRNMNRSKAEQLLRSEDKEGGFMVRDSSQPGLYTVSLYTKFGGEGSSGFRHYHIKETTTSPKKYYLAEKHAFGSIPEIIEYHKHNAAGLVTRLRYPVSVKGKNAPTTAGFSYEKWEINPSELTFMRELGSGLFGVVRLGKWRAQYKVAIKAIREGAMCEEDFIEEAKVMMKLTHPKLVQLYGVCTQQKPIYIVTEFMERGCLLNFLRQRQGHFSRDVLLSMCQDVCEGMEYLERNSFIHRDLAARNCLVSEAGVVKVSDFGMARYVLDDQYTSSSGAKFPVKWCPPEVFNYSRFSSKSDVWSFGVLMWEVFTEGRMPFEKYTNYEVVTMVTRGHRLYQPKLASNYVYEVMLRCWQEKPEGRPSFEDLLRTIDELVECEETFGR
Sequence of Mast/stem cell growth factor receptor Kit (Homo sapiens), P10721 [V559D] (P10721 whole entry V559D): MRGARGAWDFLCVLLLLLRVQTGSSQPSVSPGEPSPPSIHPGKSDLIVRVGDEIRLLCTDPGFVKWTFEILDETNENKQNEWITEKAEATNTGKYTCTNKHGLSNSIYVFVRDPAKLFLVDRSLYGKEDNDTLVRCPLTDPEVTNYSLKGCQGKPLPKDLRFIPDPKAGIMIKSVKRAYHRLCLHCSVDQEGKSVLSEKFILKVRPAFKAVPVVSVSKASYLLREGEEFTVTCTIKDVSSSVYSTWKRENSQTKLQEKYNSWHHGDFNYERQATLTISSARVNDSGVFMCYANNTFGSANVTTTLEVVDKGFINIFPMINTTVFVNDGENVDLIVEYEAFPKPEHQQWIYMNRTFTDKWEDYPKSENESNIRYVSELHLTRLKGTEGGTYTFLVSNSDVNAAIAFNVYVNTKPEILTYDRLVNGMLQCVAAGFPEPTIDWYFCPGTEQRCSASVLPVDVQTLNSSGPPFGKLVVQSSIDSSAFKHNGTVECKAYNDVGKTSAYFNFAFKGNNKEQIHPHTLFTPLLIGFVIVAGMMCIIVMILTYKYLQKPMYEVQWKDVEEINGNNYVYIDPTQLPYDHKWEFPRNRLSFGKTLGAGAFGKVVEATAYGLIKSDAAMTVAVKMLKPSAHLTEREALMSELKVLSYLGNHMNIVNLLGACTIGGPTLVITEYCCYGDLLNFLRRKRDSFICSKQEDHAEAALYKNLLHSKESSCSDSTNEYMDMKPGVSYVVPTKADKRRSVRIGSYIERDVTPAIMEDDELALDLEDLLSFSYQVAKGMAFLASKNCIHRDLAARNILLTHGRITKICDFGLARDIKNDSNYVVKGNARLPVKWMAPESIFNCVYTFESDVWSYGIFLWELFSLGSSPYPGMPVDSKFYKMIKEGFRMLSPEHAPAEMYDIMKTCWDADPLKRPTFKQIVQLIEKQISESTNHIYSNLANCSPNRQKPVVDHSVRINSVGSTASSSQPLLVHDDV
Sequence of Dual specificity protein kinase CLK1 (Homo sapiens) (P49759 whole entry, looked up): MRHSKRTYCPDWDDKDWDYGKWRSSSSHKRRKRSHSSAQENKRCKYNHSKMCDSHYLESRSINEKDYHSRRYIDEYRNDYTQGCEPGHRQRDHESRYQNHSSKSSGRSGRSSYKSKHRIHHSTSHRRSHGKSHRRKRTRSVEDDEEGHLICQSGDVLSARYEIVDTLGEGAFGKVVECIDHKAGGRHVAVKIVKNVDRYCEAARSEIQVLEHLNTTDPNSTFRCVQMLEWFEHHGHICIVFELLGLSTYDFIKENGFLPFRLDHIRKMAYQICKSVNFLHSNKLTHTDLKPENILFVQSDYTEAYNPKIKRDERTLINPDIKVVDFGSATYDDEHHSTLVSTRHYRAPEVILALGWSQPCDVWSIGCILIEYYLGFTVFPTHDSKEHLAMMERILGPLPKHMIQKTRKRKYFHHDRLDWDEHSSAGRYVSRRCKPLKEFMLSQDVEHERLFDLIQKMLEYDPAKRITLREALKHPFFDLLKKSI
Sequence of Serine/threonine-protein kinase Sgk1 (Homo sapiens) (O00141 whole entry, canonical isoform): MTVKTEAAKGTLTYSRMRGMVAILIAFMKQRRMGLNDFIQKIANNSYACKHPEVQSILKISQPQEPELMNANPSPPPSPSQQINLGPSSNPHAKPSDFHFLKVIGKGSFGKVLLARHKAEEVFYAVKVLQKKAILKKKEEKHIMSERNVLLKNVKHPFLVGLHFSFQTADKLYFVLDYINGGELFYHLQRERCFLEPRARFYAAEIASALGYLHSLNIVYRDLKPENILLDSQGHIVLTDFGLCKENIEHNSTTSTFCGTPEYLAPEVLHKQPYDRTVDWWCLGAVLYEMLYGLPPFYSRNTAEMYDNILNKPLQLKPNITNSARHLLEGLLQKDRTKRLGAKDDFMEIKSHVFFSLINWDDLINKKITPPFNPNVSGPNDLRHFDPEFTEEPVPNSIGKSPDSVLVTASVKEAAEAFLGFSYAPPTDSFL

O=C(Nc1cccnc1)c1cc(-c2ccnc(F)c2)ccc1OCc1ccccc1
Activity [1]: 59%
Activity [2]: 58%
Activity [3]: 103%
Activity [4]: 80%
Activity [5]: 101%
Activity [6]: 33%
Activity [7]: 26%
Activity [8]: 70%
Activity [9]: 41%
Activity [10]: 48%
Activity [11]: 69%
Activity [12]: 115%
Activity [13]: 113%
Activity [14]: 109%
Activity [15]: 66%
Activity [16]: 65%
Activity [17]: 80%
Activity [18]: 106%
Activity [19]: 102%
Activity [20]: 63%
Activity [21]: 53%
Activity [22]: 76%
Activity [23]: 71%
Activity [24]: 13%
Activity [25]: 46%
Activity [26]: 20%
Activity [27]: 60%
